Assay results reported in the RNAGym collection of RNA variant scans (doi:10.1002/anie.201605470).

B1: Osa-1-4 twister ribozyme (parent)
chain: CCGCCUAACACUGCCAAUGCCGGUCCCAAGCCCGGAUAAAAGUGGAGGGGGCGG

Variants of: B1
Assay: self-cleavage, relative activity (ratio to wild type); higher = more cleavage; co-transcriptional
Summary of the method: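 In vitro transcription at 37 °C for 2 h allowed the twister ribozyme to cleave itself as it was made. Its 54-nucleotide Oryza sativa template had been synthesised with 97 % wild-type base and 1 % of each other base at the 48 positions downstream of the cleavage site. A template-switching oligonucleotide was used for reverse transcription, followed by PCR amplification and deep sequencing. Whether reads carried upstream sequence set the cleavage status, and relative activity is the fraction cleaved normalised to wild type.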

Variant	self-cleavage
CCGCCUAACACUGCCAAUGCCGGUCCCAAGCCCGGAUAAACGUGGAGGGGGCGG [A41C]	0.99
CCGCCUAACACUGUCAAUGCCGGUCCCAAGCCCGGAUAAACGUGGAGGGGGCGG [A41C C14U]	0.22
CCGCCUAACACUGACAAUGCCGGUCCCAAGCCCGGAUAAACGUGGAGGGGGCGG [A41C C14A]	0.07
CCGCCUAACACUGGCAAUGCCGGUCCCAAGCCCGGAUAAACGUGGAGGGGGCGG [A41C C14G]	0.15
CCGCCUAACACUGCCAAUUCCGGUCCCAAGCCCGGAUAAACGUGGAGGGGGCGG [A41C G19U]	0.15
CCGCCUAACACUGCCAAUACCGGUCCCAAGCCCGGAUAAACGUGGAGGGGGCGG [A41C G19A]	0.74
CCGCCUAACACUGCCAAUCCCGGUCCCAAGCCCGGAUAAACGUGGAGGGGGCGG [A41C G19C]	0.14
CCGCCUCACACUGCCAAUGCCGGUCCCAAGCCCGGAUAAACGUGGAGGGGGCGG [A41C A7C]	0.05
CCGCCUUACACUGCCAAUGCCGGUCCCAAGCCCGGAUAAACGUGGAGGGGGCGG [A41C A7U]	0.09
CCGCCUGACACUGCCAAUGCCGGUCCCAAGCCCGGAUAAACGUGGAGGGGGCGG [A41C A7G]	0.18
CCGCCUAACACUGCCAAUGCCGGUACCAAGCCCGGAUAAACGUGGAGGGGGCGG [A41C C25A]	0.08
CCGCCUAACACUGCCAAUGCCGGUUCCAAGCCCGGAUAAACGUGGAGGGGGCGG [A41C C25U]	0.8
CCGCCUAACACUGCCAAUGCCGGUGCCAAGCCCGGAUAAACGUGGAGGGGGCGG [A41C C25G]	0.08
CCGCCUAACACUGCCAAUGCCGCUCCCAAGCCCGGAUAAACGUGGAGGGGGCGG [A41C G23C]	0.06
CCGCCUAACACUGCCAAUGCCGUUCCCAAGCCCGGAUAAACGUGGAGGGGGCGG [A41C G23U]	0.06
CCGCCUAACACUGCCAAUGCCGAUCCCAAGCCCGGAUAAACGUGGAGGGGGCGG [A41C G23A]	0.29
CCGCCUAACACUGCCAAUGCCGGUCCCAAGCCCGGAUAAACGUGGAGGAGGCGG [A41C G49A]	0.11
CCGCCUAACACUGCCAACGCCGGUCCCAAGCCCGGAUAAUAGUGGAGGGGGCGG [A40U U18C]	0.71
CCGCCUAACACUGCCAAGGCCGGUCCCAAGCCCGGAUAAUAGUGGAGGGGGCGG [A40U U18G]	0.64
CCGCCUAACACUGCCAAUGCCGGUCCCAAUCCCGGAUAAACGUGGAGGGGGCGG [A41C G30U]	0.04
CCGCCUAACACUGCCAAUGCCGGUCCCAAACCCGGAUAAACGUGGAGGGGGCGG [A41C G30A]	0.05
CCGCCUAACACUGCCAAUGCCGGUCCCAACCCCGGAUAAACGUGGAGGGGGCGG [A41C G30C]	0.05
CCGCCUAACACUGCCAAUGCCGGUCCCAAGCCCGGAUAAACCUGGAGGGGGCGG [A41C G42C]	0.12
CCGCCUAACACUGCCAAUGCCGGUCCCAAGCCCGGAUAAACAUGGAGGGGGCGG [A41C G42A]	0.19
CCGCCUAACACUGCCAAUGCCGGUCCCAAGCCCGGAUAAACUUGGAGGGGGCGG [A41C G42U]	0.11

Variant	self-cleavage
CCGCCUAACACUGCCAAUGCGGGUCCCAAGCCCGGAUAAACGUGGAGGGGGCGG [A41C C21G]	0.08
CCGCCUAACACUGCCAAUGCAGGUCCCAAGCCCGGAUAAACGUGGAGGGGGCGG [A41C C21A]	0.45
CCGCCUAACACUGCCAAUGCUGGUCCCAAGCCCGGAUAAACGUGGAGGGGGCGG [A41C C21U]	1.04
CCGCCUAACACUGCCAAUGCCGGUCCCAAGCCCGGAUAAACGUAGAGGGGGCGG [A41C G44A]	0.81
CCGCCUAACACUGCCAAUGCCGGUCCCAAGCCCGGAUAAACGUCGAGGGGGCGG [A41C G44C]	0.97
CCGCCUAACACUGCCAAUGCCGGUCCCAAGCCCGGAUAAACGUUGAGGGGGCGG [A41C G44U]	0.9
CCGCCUAACACUGCCAAUGCCGGUCUCAAGCCCGGAUAAACGUGGAGGGGGCGG [A41C C26U]	0.8
CCGCCUAACACUGCCAAUGCCGGUCACAAGCCCGGAUAAACGUGGAGGGGGCGG [A41C C26A]	0.06
CCGCCUAACACUGCCAAUGCCGGUCGCAAGCCCGGAUAAACGUGGAGGGGGCGG [A41C C26G]	0.09
CCGCCUAACACUGCCAAUGCCGGUCCCAAGCCCGGAUAAACGUGGUGGGGGCGG [A41C A46U]	0.08
CCGCCUAACACUGCCAAUGCCGGUCCCAAGCCCGGAUAAACGUGGGGGGGGCGG [A41C A46G]	0.06
CCGCCUAACACUGCCAAUGCCGGUCCCAAGCCCGGAUAAACGUGGCGGGGGCGG [A41C A46C]	0.05
CCGCCUAACACUGCCAAUGCCGGUCCCAAGCCCGGAUAAACGUGGACGGGGCGG [A41C G47C]	0.09
CCGCCUAACACUGCCAAUGCCGGUCCCAAGCCCGGAUAAACGUGGAAGGGGCGG [A41C G47A]	0.17
CCGCCUAACACUGCCAAUGCCGGUCCCAAGCCCGGAUAAACGUGGAUGGGGCGG [A41C G47U]	0.2
CCGCCUAACACUGCCAAUGCCAGUCCCAAGCCCGGAUAAACGUGGAGGGGGCGG [A41C G22A]	0.8
CCGCCUAACACUGCCAAUGCCCGUCCCAAGCCCGGAUAAACGUGGAGGGGGCGG [A41C G22C]	0.05
CCGCCUAACACUGCCAAUGCCUGUCCCAAGCCCGGAUAAACGUGGAGGGGGCGG [A41C G22U]	0.49
CCGCCUAACACUGCCAAUGCCGGACCCAAGCCCGGAUAAUAGUGGAGGGGGCGG [A40U U24A]	0.06
CCGCCUAACACUGCCAAUGCCGGCCCCAAGCCCGGAUAAUAGUGGAGGGGGCGG [A40U U24C]	0.09
CCGCCUAACACUGCCAAUGCCGGGCCCAAGCCCGGAUAAUAGUGGAGGGGGCGG [A40U U24G]	0.03
CCGCCUAACACUGCCAAUGCCGGUCCCAAGCCCGGAUAAACGUGUAGGGGGCGG [A41C G45U]	0.11
CCGCCUAACACUGCCAAUGCCGGUCCCAAGCCCGGAUAAACGUGAAGGGGGCGG [A41C G45A]	0.13
CCGCCUAACACUGCCAAUGCCGGUCCCAAGCCCGGAUAAACGUGCAGGGGGCGG [A41C G45C]	0.06
